In ChEMBL document CHEMBL1149278, “Synthesis and structure-activity relationship studies for hydantoins and analogues as voltage-gated sodium channel ligands” (J Med Chem, 2004):

Test: Displacement of [3H]BTX-B from voltage gated sodium channel in rat cerebral cortex synaptoneurosomes
Format: tissue-based
How it was run: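 Rat cerebral cortex synaptoneurosomes (~1 mg protein), stored frozen at –70 °C, thawed and resuspended in HEPES incubation buffer. […] Filtration assay; nonspecific binding defined with 300 μM veratridine. Triplicates, DPH control run alongside. IC50 by Probit analysis, using only points with 10–90% inhibition.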

Compound | IC50
CCCCCC(O)(C(N)=O)c1ccccc1 (stereo not given) | 178 µM
CCCCCCCC1(c2ccccc2)NC(=O)NC1=O (stereo not given) | 5 µM
CCC(OCCCc1ccccc1)(C(=O)NCCCc1ccccc1)c1ccccc1 (stereo not given) | 4.3 µM
CCCCCCCC(N)(C(=O)O)c1ccccc1 (stereo not given) | 300 µM
CCCCCCCCCC1(c2ccccc2)NC(=O)N(Cc2ccccc2)C1=O (stereo not given) | 5.1 µM
CCCC(O)(C(N)=O)c1ccccc1 (stereo not given) | 500 µM
CCC1(c2ccccc2)NC(=O)N(CCN2CCN(C(c3ccccc3)c3ccccc3)CC2)C1=O (stereo not given) | 1.1 µM
CC(O)(C(N)=O)c1ccccc1 (stereo not given) [ATROLACTAMIDE] | > 500 µM
CCCC1(c2ccccc2)NC(=O)N(S(C)(=O)=O)C1=O (stereo not given) | 500 µM
CCCCCCCC(O)(C(=O)OCC)c1ccccc1 (stereo not given) | 36 µM
CCCCCC(O)(C(=O)NCCCc1ccccc1)c1ccccc1 (stereo not given) | 2.5 µM
CCCCCCCCCC1(c2ccccc2)NC(=O)N(S(C)(=O)=O)C1=O (stereo not given) | 11 µM
CCCCCC1(c2ccccc2)NC(=O)N(Cc2ccccc2)C1=O (stereo not given) | 6.9 µM
CCCCCCCC(O)(C(N)=O)c1ccccc1 (stereo not given) | 9 µM
CCCCCCCC1(c2ccccc2)OC(=O)NC1=O (stereo not given) | 30 µM
CCC(O)(C(=O)NCCCc1ccccc1)c1ccccc1 (stereo not given) | 8.2 µM
CCOC(=O)C(O)(CC)c1ccccc1 (stereo not given) | > 200 µM
CCCC1(c2ccccc2)NC(=O)NC1=O (stereo not given) | 162 µM
CCCCCCCC1(c2ccccc2)NC(=O)N(S(C)(=O)=O)C1=O (stereo not given) | 13 µM
CCCCCC1(c2ccccc2)NC(=O)N(S(C)(=O)=O)C1=O (stereo not given) | 112 µM
CCCCCC(N)(C(=O)O)c1ccccc1 (stereo not given) | > 500 µM
CCCCC1(c2ccccc2)NC(=O)NC1=O (stereo not given) | 103 µM
CCC1(c2ccccc2)NC(=O)N(CN2CCN(C(c3ccccc3)c3ccccc3)CC2)C1=O (stereo not given) | 3.3 µM
CCC(O)(C(=O)O)c1ccccc1 (stereo not given) | > 500 µM
CC(O)(C(=O)N1CCN(C(c2ccccc2)c2ccccc2)CC1)c1ccccc1 (stereo not given) | 6.3 µM

Compound | IC50
CCCC(O)(C(=O)O)c1ccccc1 (stereo not given) | > 500 µM
CCCCCCCC1(c2ccccc2)NC(=O)N(CN2CCN(C(c3ccccc3)c3ccccc3)CC2)C1=O (stereo not given) | 2.2 µM
CCCCCCCCCC(N)(C(=O)O)c1ccccc1 (stereo not given) | 274 µM
O=C1NC(c2ccccc2)(c2ccccc2)C(=O)N1CCN1CCN(C(c2ccccc2)c2ccccc2)CC1 | 0.22 µM
CCCCCC1(c2ccccc2)OC(=O)NC1=O (stereo not given) | 112 µM
CCC(O)(C(N)=O)c1ccccc1 (stereo not given) | > 500 µM
CCCC1(c2ccccc2)OC(=O)NC1=O (stereo not given) | 448 µM
CCCCCC1(c2ccccc2)NC(=O)N(CN2CCN(C(c3ccccc3)c3ccccc3)CC2)C1=O (stereo not given) | 1.3 µM
CCC1(c2ccccc2)NC(=O)N(S(=O)(=O)c2ccc(C)cc2)C1=O (stereo not given) | 51 µM
CCC(O)(C(=O)NCCC(c1ccccc1)c1ccccc1)c1ccccc1 (stereo not given) | 35 µM
CCCCCC(O)(C(=O)NCCC(c1ccccc1)c1ccccc1)c1ccccc1 (stereo not given) | 5.3 µM
CCCCCCCCCC(O)(C(=O)O)c1ccccc1 (stereo not given) | 84 µM
CCCCCCCC(O)(C(=O)O)c1ccccc1 (stereo not given) | > 500 µM
CCC1(c2ccccc2)NC(=O)N(S(C)(=O)=O)C1=O (stereo not given) | > 500 µM
CCC(N)(C(=O)O)c1ccccc1 (stereo not given) | > 500 µM
CCC1(c2ccccc2)NC(=O)NC1=O (stereo not given) | > 200 µM
CCCCCC1(c2ccccc2)NC(=O)NC1=O (stereo not given) | 39 µM
CCCCCC(O)(C(=O)O)c1ccccc1 (stereo not given) | > 500 µM
CCCCCC(O)(C(=O)NCCc1ccccc1)c1ccccc1 (stereo not given) | 5 µM
CCCCCCCCCC(O)(C(N)=O)c1ccccc1 (stereo not given) | 6.5 µM
CCCCCC(O)(C(=O)N1CCN(C(c2ccccc2)c2ccccc2)CC1)c1ccccc1 (stereo not given) | 4.8 µM
CCCCCCCCCC1(c2ccccc2)NC(=O)NC1=O (stereo not given) | 5 µM
O=C1NC(c2ccccc2)(c2ccccc2)C(=O)N1CN1CCN(C(c2ccccc2)c2ccccc2)CC1 | 4.5 µM
CCC(O)(C(=O)NCCc1ccccc1)c1ccccc1 (stereo not given) | 30 µM
CCCCCCCCCC1(c2ccccc2)OC(=O)NC1=O (stereo not given) | 11 µM
